The source of these data is PubChem BioAssay.

Active and inactive are the calls of the source.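 The calls were made as follows, unless noted: active = fluorescence slope higher than the sample average by over 3 SD (cut at about -0.22 in these data, passing the limit was not always enough); inactive = the rest.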

Test [1] can be described thus: inhibitors of TNFa-induced NFkB p65 translocation, primary screen, imaging, HUVEC, MLSMR starter and 10KST1 sets (AID 438;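 active = inhibition above 20% together with a positive visual image hit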;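 also: compound added about 3h40 before a 20 min TNFalpha stimulation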;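 as to inhibition: signal is the nuclear over cytoplasmic p65 intensity ratio per well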). To be noted: HUVEC TNFa-induced p65 nuclear translocation; cell count: measured here: nuclei count (cytotoxicity indicator), at 2.08 µM; inhibition: at 2 µM, stronger effect = higher value, 0% TNFa-plus-vehicle, 100% no-TNFa wells.
A short description of test [2]: endothelial E-selectin expression blockers – imaging, HUVEC, immunofluorescence, MLSMR starter and 10KST1 sets, primary screen (AID 487;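 active = visually confirmed hit in the image check and inhibition above 20%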;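 as to inhibition: signal is fraction of cell area covered by stained E-selectin grains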;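 as to nuclei count: 100% = median nuclei count of all wells on the same plate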). Conditions: HUVEC TNFalpha-induced E-selectin immunofluorescence imaging, at 2 µM; inhibition: stronger effect = higher value; nuclei count: measured here: cell number, toxicity.
A short description of test [3]: Primary imaging screen for DUSP6 inhibitors that restore phospho-Erk in transfected HeLa cells, chemical complementation (AID 609;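 active = compounds giving at least 50% inhibition in the cell-based MKP-3 phosphatase rescue imaging test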;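 as to inhibition: phospho-Erk level distribution per well compared with pooled transfected vehicle control wells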). Conditions: HeLa MKP-3 transfected, phospho-Erk imaging KS statistic, at 10 µM, cells stimulated with TPA for 15 min.
The target of test [4] is Dual specificity protein phosphatase 6 (Homo sapiens) (UniProt Q16828). The description is as above. To be noted: HeLa MKP-3 transfected, phospho-Erk imaging KS statistic; at 10 µM; stronger effect = higher value; cells stimulated with TPA for 15 min.
Chain of Dual specificity protein phosphatase 6 (Homo sapiens) (Q16828 whole entry, looked up): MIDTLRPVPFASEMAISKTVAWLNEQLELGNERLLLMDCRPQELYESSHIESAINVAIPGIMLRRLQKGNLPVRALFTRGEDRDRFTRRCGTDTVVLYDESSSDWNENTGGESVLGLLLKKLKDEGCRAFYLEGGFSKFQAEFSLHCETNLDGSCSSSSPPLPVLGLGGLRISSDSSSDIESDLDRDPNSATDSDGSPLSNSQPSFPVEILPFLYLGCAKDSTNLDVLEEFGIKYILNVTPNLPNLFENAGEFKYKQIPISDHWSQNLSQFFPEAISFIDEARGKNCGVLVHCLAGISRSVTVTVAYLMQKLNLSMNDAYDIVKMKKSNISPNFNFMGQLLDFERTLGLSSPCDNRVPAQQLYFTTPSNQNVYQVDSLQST
In test [5] the target is Voltage-gated potassium channel subunit beta-2 (Rattus norvegicus) (UniProt P62483). Put plainly: inhibitors of rat Kvbeta2 reductase activity – biochemical, NADPH fluorescence, primary screen (AID 622).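 Also: slope of raw intensity against log time taken from 70 to 1610 s.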 To be noted: recombinant KvBeta, 4-cyanobenzaldehyde reduction, at 10 µM, stronger effect = higher value.
Chain of Voltage-gated potassium channel subunit beta-2 (Rattus norvegicus) (P62483 whole entry, looked up): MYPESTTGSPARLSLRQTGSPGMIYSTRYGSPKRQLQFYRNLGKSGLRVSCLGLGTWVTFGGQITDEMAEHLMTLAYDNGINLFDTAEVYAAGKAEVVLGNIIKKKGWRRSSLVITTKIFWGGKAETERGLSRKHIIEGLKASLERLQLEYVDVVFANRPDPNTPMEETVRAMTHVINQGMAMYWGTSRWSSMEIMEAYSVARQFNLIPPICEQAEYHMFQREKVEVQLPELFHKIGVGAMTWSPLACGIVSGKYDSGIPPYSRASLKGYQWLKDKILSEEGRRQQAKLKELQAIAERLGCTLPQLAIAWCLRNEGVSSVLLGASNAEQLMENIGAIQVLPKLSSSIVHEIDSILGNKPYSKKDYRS
The target is the same in test [6]. Put plainly: enhancers of rat Kvbeta2 NADPH turnover – biochemical, NADPH fluorescence, primary screen (AID 623;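 active = NADPH fluorescence slope more negative than the mean of all samples by about 3 SD, 99.7% confidence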;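 also: fluorescence intensity change per second fitted from 20 to 320 s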). To be noted: Recombinant KvBeta, NADPH fluorescence decrease slope, 10 min; at 10 µM; stronger effect = lower value.
Test [7] concerns the target Alpha-2C adrenergic receptor (Homo sapiens) (UniProt P18825). Put plainly: compounds altering alpha2C-coupled GIRK flux – cell-based, HEK293 alpha2C/GIRK1/2, thallium flux, primary screen (AID 624;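 active = fluorescence slope after compound addition differing from the mean of all screened samples at 99.7% confidence, in either direction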;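 also: slope of fluorescence ratio to pre-addition baseline per second over 15 to 24 s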). Conditions: thallium flux BTC fluorescence, at 10 µM, actives lie on both sides.
Test [8] is described as follows: inhibitors of larval lipid processing in zebrafish, primary screen, whole organism, PED6 fluorescence, gall bladder and intestine (AID 686;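 active = a full or partial loss of lipid-probe fluorescence in the fish gall bladder, intestine or both, judged by eye; inactive = no fluorescence loss, or compound toxic to the fish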;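 also: larvae 5 to 7 days old with five fish per well; signal comes from phospholipase A2 cleavage of quenched PED6 carried via bile; overnight exposure to compound and PED6 before scoring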). To be noted: Zebrafish larvae PED6 lipid processing, fluorescence scoring; screened at 20 µM (by protocol). In outline:
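System: live zebrafish larvae aged 5-7 days, whole organism; measure: graded gall bladder and intestinal fluorescence inhibition per well; incubation: overnight exposure; reagent: ingested quenched lipid PED6 at 100 nM; signal: By-eye fluorescence microscopy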

The nature of test [9]: loss of swimming-algae plug formation – whole organism, Chlamydomonas reinhardtii, WT vs cilia-less mutant, absorbance, 96-well, primary screen (AID 463189;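 active = inhibition at or above 50% relative to wild type and mutant plate controls; inactive = inhibition below 50%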;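 also: 0% = wild type cc124 cells in DMSO and 100% = ciliumless bld1 mutant cells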). Conditions: Chlamydomonas reinhardtii gravitaxis, OD600 absorbance, 2 days; at 10 µM; stronger effect = higher value.
Setting [10] is: measured here: cell density z-score.
Setting [11] is: measured here: nuclear c-Myc green intensity z-score.
Setting [12] is: measured here: nuclear pErk red intensity z-score, stronger effect = higher value.

Chain of Alpha-2C adrenergic receptor (Homo sapiens) (P18825 whole entry, looked up): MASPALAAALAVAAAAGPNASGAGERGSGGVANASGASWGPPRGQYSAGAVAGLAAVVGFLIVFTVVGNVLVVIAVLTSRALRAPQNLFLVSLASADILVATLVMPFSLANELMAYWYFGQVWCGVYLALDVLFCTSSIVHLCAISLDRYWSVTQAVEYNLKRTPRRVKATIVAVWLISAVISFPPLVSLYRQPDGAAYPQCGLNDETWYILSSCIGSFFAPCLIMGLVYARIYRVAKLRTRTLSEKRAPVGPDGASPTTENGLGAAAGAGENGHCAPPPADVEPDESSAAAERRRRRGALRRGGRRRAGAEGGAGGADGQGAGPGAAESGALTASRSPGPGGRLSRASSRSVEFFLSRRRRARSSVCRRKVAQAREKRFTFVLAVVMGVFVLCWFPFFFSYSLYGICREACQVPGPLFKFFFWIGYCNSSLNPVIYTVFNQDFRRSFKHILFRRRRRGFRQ

For the molecule `NC(=O)CSc1c[nH]c2ccccc12`, the cell count in test [1] amounted to 640. For the same molecule, the inhibition was -5.5% (inactive) in test [1], 73.3% (inactive) in [2], 17% (inactive) in test [4] and 31.3% (inactive) in test [9]. Besides, the nuclei count in [2] is 169%. Moreover, the z-score is -1.08 in test [3] (setting [10]), 0.978 in [3] (setting [11]) and -1.28 in test [3] (setting [12]). In addition, the fluorescence slope in [5] is -0.497 (inactive). The NADPH fluorescence slope in test [6] is -4.9e-05 (inactive). For the same molecule, the slope in test [7] is 0.00438 (inactive). For the same molecule, the molecule was classed as inactive in test [8].

As for `Oc1c(C=NCc2ccncc2)sc2ccccc12`, the cell count in [1] was found to be 666. Also, the inhibition was -11.1% (inactive) in [1], -63.6% (inactive) in test [2], -4.27% (inactive) in test [4] and -6.05% (inactive) in test [9]. In test [2], this molecule came in with a nuclei count of 177%. In addition, the z-score in [3] (setting [10]) is -0.185; in test [3] (setting [11]), 0.688; in [3] (setting [12]), 2.15. Further, in test [5], the fluorescence slope is -0.425 (inactive). Besides, the NADPH fluorescence slope in test [6] is -6.8e-05 (inactive). Further, in [7], the slope was 0.00509 (inactive). Further, the result in test [8] was inactive.

Take `CCCOc1ccc(Cn2c(O)cc(=O)[nH]c2=O)cc1`: the cell count in [1] was 568. The inhibition is 0% (inactive) in [1], -90.4% (inactive) in test [2], -8.95% (inactive) in test [4] and -1.95% (inactive) in test [9]. The nuclei count in test [2] is 188%. Further, the results for the z-score in test [3] (setting [10]), in test [3] (setting [11]) and in test [3] (setting [12]) were -0.648, -0.788 and 0.279, respectively. For the same molecule, the fluorescence slope in test [5] is -0.372 (inactive). Further, the NADPH fluorescence slope in test [6] is -3.5e-05 (inactive). Also, in [7], the slope is 0.00508 (inactive). Besides, the call in test [8] was inactive.

On to `COC(=O)c1ccccc1N1C(=O)[C@@H]2C(c3ccc(Br)cc3)=NO[C@@H]2C1=O`, for which the cell count in test [1] stood at 269. Further, the inhibition in test [1] was -12.6% (inactive); in [2], 0.3% (inactive); in [4] it was 1.75% (inactive); in test [9], -19.6% (inactive). The molecule also showed a nuclei count in test [2] of 89.9%. For the same molecule, the values for the z-score in [3] (setting [10]), in test [3] (setting [11]) and in test [3] (setting [12]) were -0.914, 2.06 and -1.22, respectively. The fluorescence slope in [5] is -0.458 (inactive). Moreover, the NADPH fluorescence slope in [6] was -7.9e-05 (inactive). In addition, in test [7], the slope is 0.00516 (inactive). In addition, the outcome in test [8] was inactive.

Consider `O=C(Nc1ccc2c(c1)OCCO2)c1ccc(Br)o1`, for which, in test [1], the cell count was 587. In addition, the inhibition in test [1] was 3.2% (inactive); in test [2] it was 6.1% (inactive); in [4], -1.75% (inactive); in [9], 12.8% (inactive). The molecule also yielded a nuclei count in test [2] of 143%. Besides, the z-score in test [3] (setting [10]) was 0.114; in [3] (setting [11]) it was -1.76; in test [3] (setting [12]), -1.37. Also, the fluorescence slope in test [5] was -0.295 (inactive). Also, the NADPH fluorescence slope in test [6] is -8.8e-06 (inactive). In addition, the slope in test [7] is 0.00481 (inactive). The outcome in test [8] was inactive.

For `Cc1nnc2c(NC(C)C)nc3ccccc3n12`, in test [1], the cell count is 381. In addition, the inhibition was -8.4% (inactive) in [1], -63% (inactive) in test [2], 22.7% (inactive) in test [4] and 29.1% (inactive) in test [9]. In addition, the nuclei count in [2] stood at 137%. Further, the values for the z-score in test [3] (setting [10]), in test [3] (setting [11]) and in [3] (setting [12]) were 0.584, -0.494 and -1.32, respectively. Also, the fluorescence slope in [5] is -0.382 (inactive). Also, the NADPH fluorescence slope in test [6] is -5.9e-05 (inactive). For the same molecule, the slope in test [7] is 0.0077 (inactive). In addition, in [8], the molecule was called inactive.

For the molecule `CC(=O)c1c(C)c2c(n1CCN(C)C)CCCC2`, the cell count in test [1] was determined as 518. The inhibition in test [1] is -10% (inactive); in test [2] it was 17.6% (inactive); in test [4] it was -11.5% (inactive); in [9], -13.1% (inactive). In test [2], this molecule gave a nuclei count of 93.6%. Also, the z-score in [3] (setting [10]) was -0.53; in [3] (setting [11]) it was 2.44; in [3] (setting [12]), 1.25. Moreover, in test [5], the fluorescence slope is -0.521 (inactive). In [6], the NADPH fluorescence slope was -1.7e-05 (inactive). The slope in test [7] was 0.0146 (active). Besides, the call in test [8] was inactive.
